Reference: ChEMBL document CHEMBL1137754, “Inhibitors of potassium channels KV1.3 and IK-1 as immunosuppressants” (Bioorg Med Chem Lett, 2009)
Activity calls are given as the source filed them. No cut-off for these calls is given here.

How the values were obtained:
[1] = target: T1, Potassium voltage-gated channel subfamily A member 3 (Homo sapiens, UniProt P22001); assay: Inhibition of cloned Kv1.3 channel expressed in mammalian cells at 2 uM by whole cell patch clamp assay; type: cell-based
How it was run: (§1)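 Whole-cell patch clamp recording, n ≥ 2 individual experiments per compound concentration using different cells. Dose–response curves used four or more concentrations.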

[2] = target: T1, Potassium voltage-gated channel subfamily A member 3; assay: Inhibition of cloned Kv1.3 channel expressed in mammalian cells by whole cell patch clamp assay; type: cell-based; how it was run: as §1
[3] = tested on: PBMC; assay: Immunosuppressant activity in human effector memory T cells of PBMC assessed as inhibition of anti-CD3 antibody-induced cell proliferation by ELISA in presence of 5 uM IK1-blocker TRAM34; type: functional, cell-based
How it was run: (§2)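 T_EM fraction of PBMCs stimulated with anti-CD3 antibody; proliferation dose–response curves for one channel blocker were run against a fixed background of a blocker of the other channel (IK-1 blocker, or 5 µM PAP-1 for Kv1.3). The read-out was EC50.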

[4] = tested on: PBMC; assay: Immunosuppressant activity in human effector memory T cells of PBMC assessed as inhibition of anti-CD3 antibody-induced cell proliferation by ELISA in presence of 5 uM IK1-blocker 5-(Toluene-4-sulfonyl)-5,6-dihydro-dibenzo[b,d]azepin-7-one; type: functional, cell-based; how it was run: as §2
[5] = target: Intermediate conductance calcium-activated potassium channel protein 4 (Homo sapiens, UniProt O15554); assay: Inhibition of human cloned IK1 expressed in african green monkey COS7 cells by whole cell patch clamp assay; type: cell-based, COS-7
Intermediate conductance calcium-activated potassium channel protein 4, sequence (O15554 whole entry): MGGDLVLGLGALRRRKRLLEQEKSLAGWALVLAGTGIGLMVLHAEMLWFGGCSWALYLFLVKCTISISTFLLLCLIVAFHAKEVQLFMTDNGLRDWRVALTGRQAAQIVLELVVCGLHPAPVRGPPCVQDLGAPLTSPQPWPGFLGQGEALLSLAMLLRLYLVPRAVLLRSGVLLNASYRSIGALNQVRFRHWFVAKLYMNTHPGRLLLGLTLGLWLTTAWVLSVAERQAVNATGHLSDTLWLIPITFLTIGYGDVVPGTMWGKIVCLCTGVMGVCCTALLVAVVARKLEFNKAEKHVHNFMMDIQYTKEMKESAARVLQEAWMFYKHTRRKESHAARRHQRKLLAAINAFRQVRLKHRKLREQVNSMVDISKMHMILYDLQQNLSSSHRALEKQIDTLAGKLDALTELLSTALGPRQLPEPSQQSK

[6] = tested on: PBMC; assay: Immunosuppressant activity in human effector memory T cells of PBMC assessed as inhibition of anti-CD3 antibody-induced cell proliferation by ELISA; type: functional, cell-based
[7] = tested on: PBMC; assay: Immunosuppressant activity in human effector memory T cells of PBMC assessed as inhibition of anti-CD3 antibody-induced cell proliferation by ELISA in presence of 16.7 uM IK1-blocker 5-(4-Chloro-benzenesulfonyl)-5,6-dihydro-dibenzo[b,d]azepin-7-one; type: functional, cell-based; how it was run: as §2
[8] = tested on: PBMC; assay: Immunosuppressant activity in human effector memory T cells of PBMC assessed as inhibition of anti-CD3 antibody-induced cell proliferation by ELISA in presence of 5 uM IK1-blocker 5-(4-Chloro-benzenesulfonyl)-5,6-dihydro-dibenzo[b,d]azepin-7-one; type: functional, cell-based; how it was run: as §2
[9] = tested on: HaCaT; assay: Inhibition of human HaCaT cell proliferation after 48 hrs; type: functional, cell-based
How it was run: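 HaCaT keratinocytes were seeded in KBM/10% FCS and held 24 h at 37 °C. Compounds diluted in KBM/FCS (final 1% DMSO) were added in triplicate and incubated 48 h.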

[10] = tested on: PBMC; assay: Immunosuppressant activity in human effector memory T cells of PBMC assessed as inhibition of anti-CD3 antibody-induced cell proliferation by ELISA in presence of 5 uM Kv1.3-blocker PAP1; type: functional, cell-based; how it was run: as §2
[11] = tested on: HaCaT; assay: Cytotoxicity against human HaCaT cells up to 50 uM; type: cell-based
[12] = tested on: Mus musculus; assay: Antiinflammatory activity against oxazolone-induced delayed type hypersensitivity in mouse assessed as reduction in ear swelling at 1%, topically applied 30 mins post oxazolone challenge; type: functional; parameters: scale not given: the % may be the effect or the level left
How it was run: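 Mouse DTH ear-swelling model with oxazolone sensitization and challenge. A single topical dose at 1% in ethanol–DMSO 4:1 was applied 30 min after challenge. The read-out was ear swelling relative to a vehicle-treated group. Protopic (0.1%) served as positive control. Values are means of n = 5 animals per group.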

[13] = tested on: HaCaT; assay: (§3) Cytotoxicity against human HaCaT cells; type: cell-based; conditions: hacat
[14] = Cytotoxicity against human effector memory T cells of PBMC up to 50 uM; type: cell-based
[15] = as §3; type: cell-based; conditions: HaCaT cells, read-out: LD50 (the source's name)
[16] = Cytotoxicity against human effector memory T cells of PBMC; type: cell-based, T-cell; conditions: effector memory T cells from PBMC, read-out: LD50 (the source's name)
[17] = target: T1, Potassium voltage-gated channel subfamily A member 3; assay: Inhibition of cloned Kv1.3 channel expressed in mammalian cells at 20 uM by whole cell patch clamp assay
[18] = target: T1, Potassium voltage-gated channel subfamily A member 3; assay: Inhibition of cloned Kv1.3 channel expressed in mammalian cells at 20 uM by whole cell patch clamp assay; type: cell-based; how it was run: as §1

T1 sequence (P22001 whole entry): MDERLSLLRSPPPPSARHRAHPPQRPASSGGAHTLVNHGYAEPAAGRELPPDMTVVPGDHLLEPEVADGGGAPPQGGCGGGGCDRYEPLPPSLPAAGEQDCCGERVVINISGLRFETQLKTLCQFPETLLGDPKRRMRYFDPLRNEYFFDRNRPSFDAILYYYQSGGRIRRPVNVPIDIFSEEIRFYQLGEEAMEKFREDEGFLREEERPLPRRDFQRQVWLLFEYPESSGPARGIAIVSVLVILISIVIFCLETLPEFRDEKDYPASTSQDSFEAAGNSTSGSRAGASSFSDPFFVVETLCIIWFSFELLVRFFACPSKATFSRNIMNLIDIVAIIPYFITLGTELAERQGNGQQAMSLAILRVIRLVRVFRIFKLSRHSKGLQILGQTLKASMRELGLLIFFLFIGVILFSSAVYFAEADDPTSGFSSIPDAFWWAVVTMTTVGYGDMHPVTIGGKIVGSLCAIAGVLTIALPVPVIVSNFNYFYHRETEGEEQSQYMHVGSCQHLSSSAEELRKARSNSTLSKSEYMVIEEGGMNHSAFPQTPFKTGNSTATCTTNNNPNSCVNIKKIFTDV

O=C(O)C(=O)C1c2ccccc2-c2ccccc2N1C(=O)c1ccco1 (configuration not stated)
inhibition [1]: 41%

O=C1CN(S(=O)(=O)c2cccc(Cl)c2)c2ccccc2-c2ccccc21
IC50 [2]: 3.6 µM

O=c1ccc2c(OCCCCOc3ccccc3)c3ccoc3cc2o1
EC50 [3]: 0.43 µM | EC50 [4]: 0.4 µM | IC50 [5]: 10 µM | EC50 [6]: 25 µM | EC50 [7]: 0.5 µM | EC50 [8]: 1.2 µM

O=C1CN(S(=O)(=O)c2ccc([N+](=O)[O-])cc2)c2ccccc2-c2ccccc21
IC50 [2]: > 10 µM

Clc1ccccc1C(c1ccccc1)(c1ccccc1)n1cccn1
EC50 [9]: 40 µM | Activity [6]: inactive | EC50 [10]: 0.025 µM | IC50 [2]: 5 µM

COc1ccc(C(=O)C2c3ccccc3-c3ccccc3N2C(=O)c2ccco2)cc1 (configuration not stated)
inhibition [1]: 13%

O=C1CN(S(=O)(=O)c2cccs2)c2ccccc2-c2ccccc21
IC50 [5]: 2.4 µM | IC50 [2]: 13 µM

COc1cccc(C(=O)C2c3ccccc3-c3ccccc3N2C(=O)c2ccco2)c1 (configuration not stated)
inhibition [1]: 30%

Cc1ccc(C(=O)N2CC(=O)c3ccccc3-c3ccccc32)cc1
IC50 [5]: 16 µM | IC50 [2]: 4 µM

O=C(c1ccc[nH]1)C1c2ccccc2-c2ccccc2N1C(=O)c1ccco1 (configuration not stated)
inhibition [1]: 15%

Cc1ccc(S(=O)(=O)N2CC(=O)c3ccccc3-c3ccccc32)cc1
EC50 [9]: 8.4 µM | Activity [11]: Non-toxic | Activity [12]: 20% | IC50 [5]: 2.1 µM | Activity [13]: Non-toxic | Activity [6]: inactive | EC50 [10]: 2.5 µM | Activity [14]: Non-toxic | IC50 [2]: 5.8 µM

O=C(CCc1ccccc1)C1c2ccccc2-c2ccccc2N1C(=O)c1ccco1 (configuration not stated)
inhibition [1]: 15%

Clc1ccccc1C(c1ccccc1)(c1ccccc1)n1ccnc1 [CLOTRIMAZOLE]
EC50 [9]: 15 µM | Activity [12]: 20% | CC50 [15]: 40 µM | CC50 [16]: 40 µM | IC50 [2]: 6 µM

CCCC(C)C(=O)N1c2ccccc2-c2ccccc2C1c1cccs1 (configuration not stated)
inhibition [1]: 59% | IC50 [2]: < 2 µM

O=C(c1cc(F)ccc1F)N1c2ccccc2-c2ccccc2C1c1cccs1 (configuration not stated)
inhibition [1]: 27%

O=C1CN(C(=O)c2cccc(Cl)c2)c2ccccc2-c2ccccc21
IC50 [5]: 1.3 µM | IC50 [2]: 3.4 µM

O=C(CCC1CCCC1)C1c2ccccc2-c2ccccc2N1C(=O)c1ccco1 (configuration not stated)
inhibition [1]: 11%

O=c1c2ccccc2c2ccccc2n1CCn1cccc1
EC50 [9]: 2.3 µM | inhibition [17]: 57% | inhibition [18]: 57%

O=C(c1ccc2c(c1)OCO2)C1c2ccccc2-c2ccccc2N1C(=O)c1ccco1 (configuration not stated)
inhibition [1]: 8%

CC(=O)N1c2ccccc2-c2ccccc2C1c1c[nH]c2ccccc12 (configuration not stated)
IC50 [2]: 5 µM

O=c1[nH]c2ccccc2c2ccccc12
inhibition [17]: 12%
